An excerpt weighted towards active compounds, which were near 2.9% of everything screened.
AI-2 QS mod = modulates the Vibrio harveyi AI-2 quorum sensing system; activity change, % at 7.5 µM; actives 0.4% (n = 300,000); Vibrio harveyi JMH597 AI-2 luminescence/OD600 ratio, 9 h; active compounds read low; strain lacks LuxN and CqsS sensors; 0 = neutral-control median; AID 2094; in the data active = activity change below about -75%, passing the limit was not always enough; inconclusive = no clear call, values can overlap the other calls;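 note: luminescence divided by OD600 gain over 9 h not by final OD600 alone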
Runt-CBFb FRET = blocks binding of human RUNX1 Runt domain to CBFb; Q01196+Q13951; Cerulean-Runt/Venus-CBFb FRET ratio 530/480, 1 h; inhibition, % at 20 µM; actives 0.46% (n = 220,000);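 active = inhibition over about 50% at 20 µM in the single-dose screen, limit read from the data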;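 note: 0% = DMSO wells and 100% = excess unlabeled CBFb competitor control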
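Schedule: protein complex preformed 1 h, compound exposure 1 h, room temperature, dark; test system: Cerulean-labeled Runt domain protein; amount: 100 nM per protein; buffer or medium: Tris 50 mM pH 7.5, KCl, K2SO4, 0.01% BSA; read-out: loss of energy transfer signal; detection: FRET fluorescence; controls: 5 µM unlabeled CBFb as full-inhibition high control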
RanGTP-Imp inh = disruptors of Ran-importin-beta complex formation – biochemical, FRET, CFP-Ran, YFP-importin-beta, homogeneous, primary screen; inhibition, % (no concentration beside the values); cell-free CFP-Ran/YFP-importin-beta FRET ratio; actives 1.1% (n = 300,000); AID 2216;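 active = more than half of the replicate wells show a fall in the fluorescence ratio signal beyond about 16%, limit read from the data, passing the limit was not always enough; inconclusive = exactly half of the replicate wells pass the set limit; inactive = fewer than half of replicates pass the limit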;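 note: 0% = DMSO wells and 100% = Ran loaded with GDP instead of GTP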
Runt-SMMHC FRET = blocks binding of human RUNX1 Runt domain to CBFb-SMMHC | Q01196+Q13951 | Cerulean-Runt/Venus-CBFb-SMMHC FRET ratio 530/480, 1 h | inhibition, % at 20 µM | actives 0.74% (n = 220,000) | AID 1434;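 active = mean inhibition across duplicate retests at 20 µM reaching about 50%, limit read from the data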;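 note: 0% = DMSO wells and 100% = wells with excess untagged CBFb-SMMHC; inhibitors lower the FRET ratio by blocking Runt binding to CBFb-SMMHC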
Wee1 degr inh = human Wee1 degradation inhibition, primary screen; P30291; HeLa Luc-Wee1K328M stability, luciferase luminescence; 100% = proteasome inhibitor MG132 effect; reporter increase, % at 5 µM; actives 1.2% (n = 220,000); AID 1321;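 active = activation above the mean of all tested compounds plus 3 SD, set per screening run, cut at about 8.8% in these data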;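 note: cells exposed to compound for 20 h before luminescence read; 0% = DMSO alone and 100% = MG132 at 30 µM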
Target sequence (P30291 whole entry K328M): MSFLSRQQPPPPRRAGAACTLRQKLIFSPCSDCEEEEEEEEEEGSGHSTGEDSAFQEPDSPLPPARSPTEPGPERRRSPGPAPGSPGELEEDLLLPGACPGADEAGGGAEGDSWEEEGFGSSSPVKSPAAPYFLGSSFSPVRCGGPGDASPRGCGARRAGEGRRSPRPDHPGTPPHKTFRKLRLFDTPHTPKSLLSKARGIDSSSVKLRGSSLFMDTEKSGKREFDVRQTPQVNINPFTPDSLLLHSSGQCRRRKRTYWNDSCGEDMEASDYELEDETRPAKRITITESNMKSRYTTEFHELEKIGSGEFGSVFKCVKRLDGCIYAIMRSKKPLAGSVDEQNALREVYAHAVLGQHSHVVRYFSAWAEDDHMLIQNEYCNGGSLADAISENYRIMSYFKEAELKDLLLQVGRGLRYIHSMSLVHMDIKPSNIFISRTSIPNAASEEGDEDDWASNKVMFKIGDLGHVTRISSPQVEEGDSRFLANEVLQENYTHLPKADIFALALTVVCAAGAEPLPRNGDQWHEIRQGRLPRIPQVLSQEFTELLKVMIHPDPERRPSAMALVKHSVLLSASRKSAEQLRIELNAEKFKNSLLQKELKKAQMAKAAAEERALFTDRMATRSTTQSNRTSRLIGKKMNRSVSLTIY
proKLK7 act = proKLK7 (human) activation, primary screen; P49862; purified proKLK7, EDANS-DABCYL substrate fluorescence; 100% is mature enzyme control, 0% vehicle; activation, % at 7 µM; actives 0.9% (n = 370,000);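 active = activation above the mean of all tested compounds plus 3 SD, computed per campaign excluding outliers beyond control limits, cut at about 13% in these data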
* = called active by the depositor; ? = inconclusive; . = no result given.

SMILES	AI-2 QS mod	Runt-CBFb FRET	RanGTP-Imp inh	Runt-SMMHC FRET	Wee1 degr inh	proKLK7 act
COCCNC(=O)CN(c1cc(C(F)(F)F)ccc1Cl)S(C)(=O)=O	10	-2	?	1	10*	1
CS(=O)(=O)N(Cc1ccc(C(=O)NN=C2CCCC2)cc1)c1ccccc1	18	1	0	-2	9.3*	0
CCOC(=O)c1c(/N=C/N(C)C)sc(/C=N/Nc2ccccc2)c1-c1ccccc1Cl	20	29	-4	44	0	-1
CCN(CC(=O)Nc1ccc(OC)cc1)C(=O)c1ccc2c(=O)n3c(nc2c1)CCC3	.	.	.	.	.	0
CCOC(=O)N1CCN(C(=O)/C=C/c2ccc(C(C)(C)C)cc2)CC1	-4	.	28*	.	.	0
O=C(O)CCNc1nc(-c2ccccc2)c2cc(Br)ccc2n1	10	.	20*	.	.	1
Cc1c(NC(=O)CN2C(=O)NC(CCc3ccccc3)C2=O)c(=O)n(-c2ccccc2)n1C (configuration not stated)	-1	0	34*	2	4	0
CCn1nc(NC(=O)C2CCCO2)c2cc3cccc(C)c3nc21 (configuration not stated)	16	48	58*	81*	1	1
CCOC(=O)CNC(=O)c1ccc2[nH]c3c(c2c1)CCCC3	25	8	18*	13	-1	5
O=C(Nc1ccc(N2CCOCC2)c(Cl)c1)c1ccc(Br)o1	-8	0	-2	0	11*	0
COc1ccccc1C1C(C#N)=C(N)Oc2cc(C)n(Cc3ccccn3)c(=O)c21 (configuration not stated)	9	2	2	1	3	0
O=C(COc1ccc(Br)cc1)N(Cc1cccs1)C1CCS(=O)(=O)C1 (configuration not stated)	33	.	18*	.	.	0
COC(=O)[C@]12C[C@H](CC(=O)NCc3cccc(C(F)(F)F)c3)C(=O)N(CCc3ccc(OC)c(OC)c3)C1=C[C@H](C(C)C)O[C@@H]2C1CC1	.	.	.	.	.	0
O=C(COC(=O)CNS(=O)(=O)c1cc(C(F)(F)F)ccc1Cl)NC1CC1	.	.	.	.	.	0
Cc1cccn2c(=O)c3cc(C#N)c(=N)n(Cc4cccnc4)c3nc12	.	.	.	.	-2	0
COc1ccc(OCCn2cc(/C=C(\C#N)C(=O)NCc3ccco3)c3ccccc32)cc1	35	-21	71*	86*	3	-5
CC(=O)c1c(N2CCN(C)CC2)nc(=S)n(Cc2ccccc2)c1C	24	62*	?	83*	-3	0
CC(=O)COc1ccc2c(c1C)O/C(=C\c1ccco1)C2=O	-7	.	18*	.	.	1
COc1ccc2nc(SCC(=O)N3CCNC3=O)[nH]c2c1	18	1	-5	-3	9.0*	0
CN(C(=S)Nc1ccc(F)cc1)C1(c2ccccc2Cl)CCCCC1=O (configuration not stated)	6	88*	-2	0	0	1
O=C(C1=C(O)C(=O)N(CCN2CCOCC2)C1c1ccc(F)cc1)c1cccs1 (configuration not stated)	15	.	?	.	.	0
Cc1ccc(CN=C2Nc3ccccc3CS2)cc1	-61	0	0	1	-1	0
CCC(=O)/C=C1/Sc2ccc(OC)cc2N1CC	34	.	6	0	-3	-1
CC(C)(C)c1ccc(OCC(=O)N(Cc2cccs2)C2CCS(=O)(=O)C2)cc1 (configuration not stated)	21	.	-2	.	.	0
N=c1c(C(=O)NCC2CCCO2)cc2c(=O)n3ccccc3nc2n1Cc1ccc(Cl)cc1 (configuration not stated)	13	.	180*	.	.	-5
SMILES	AI-2 QS mod	Runt-CBFb FRET	RanGTP-Imp inh	Runt-SMMHC FRET	Wee1 degr inh	proKLK7 act
COc1ccccc1/C=C/C(=O)NCCc1ccccn1	3	.	-2	.	.	1
CCOC(=O)C1=Nc2ccccc2C1=[N+]=[N-]	-39	1	-1	-4	-3	-2
Cc1cccc(-n2c3nc(=O)[nH]c(=O)c-3cc3cc([N+](=O)[O-])ccc32)c1	24	21	2	55*	-2	1
COc1ccc(C(=O)Oc2cccc3cccnc23)cc1[N+](=O)[O-]	9	0	0	2	1	0
Cc1cc(C(=O)CSc2nnc(-c3cccnc3)n2-c2ccccc2F)c(C)n1CC1CCCO1 (configuration not stated)	18	4	5	-6	-2	0
O=C(c1ccc(CS(=O)c2ccc(F)cc2)o1)N1CCN(C2CCCCC2)CC1 (configuration not stated)	1	.	?	.	.	0
CCOC(=O)c1c(N)n(CC(C)NC(=O)C2CC2)c2nc3ccccc3nc12 (configuration not stated)	.	74*	.	163*	0	.
COc1ccc(CN2C(C(=O)NCC(C)C)CSCCS2(=O)=O)cc1 (configuration not stated)	.	.	.	.	.	0
CCOc1ccccc1N(CC(=O)NCCSc1ccccc1)S(C)(=O)=O	26	0	7	3	9.1*	0
CCc1ccccc1NC(=S)N1N=CCC1c1ccccc1 (configuration not stated)	25	-1	0	-1	8.8*	-1
CC(=O)OCC(=O)NCc1ccc2c(c1)OCO2	4	87*	-6	68	1	0
COc1ccccc1CNC(=O)c1c(N)n(CCCN2CCOCC2)c2nc3ccccc3nc12	8	3	126*	38	-1	-30
CC(Cl)C(=O)NNC(=O)CNS(=O)(=O)c1ccccc1 (configuration not stated)	13	.	10	.	-3	0
Nc1nc2c(ncn2[C@@H]2O[C@H](C(=O)N[C@@H](Cc3ccccc3)C(=O)NCC3CCCCC3)[C@@H](O)[C@H]2O)c(=O)[nH]1	.	.	.	.	.	1

High-throughput results: PubChem, several laboratories
